Assay results reported in ChEMBL document CHEMBL5096186, “Design, Synthesis, and Biological Evaluation of Novel Pyrimido[4,5-b]indole Derivatives Against Gram-Negative Multidrug-Resistant Pathogens” (J Med Chem, 2021).
Values after ≈ are worked out from the molar mass of the structure shown.

Key:
Format in all cases: functional
Details in all cases: time 18-20 hrs
[1] = tested on: Escherichia coli; experiment: Antibacterial activity against ESBL-producing Escherichia coli ATCC 35218 strains 15 1 to 3 assessed as reduction in bacterial growth incubated for 18 to 20 hrs by CLSI based microdilution method
Method in brief: (§1)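 CLSI broth microdilution. Compounds in DMSO (levofloxacin and meropenem in water), serial twofold dilutions in broth, 64 to 0.008 μg/mL. […] Results reported as MIC ranges across strains.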

[2] = tested on: Escherichia coli; experiment: Antibacterial activity against Escherichia coli ATCC 35218 strains 15 1 to 3 assessed as reduction in bacterial growth incubated for 18 to 20 hrs by CLSI based microdilution method; method in brief: as §1
[3] = tested on: Acinetobacter baumannii; experiment: Antibacterial activity agains OXA23-producing multidrug resistant Acinetobacter baumannii assessed as reduction in bacterial growth incubated for 18 to 20 hrs by CLSI based microdilution method
Method in brief: (§2)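 Broth microdilution per CLSI. Compounds dissolved in DMSO (levofloxacin and meropenem in water) as 64 μg/mL stock, then serial twofold dilutions in broth giving 64 to 0.008 μg/mL. […] Clinical isolates tested as several strains per group; racemic GP-1 served as positive control; values given as MIC ranges.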

[4] = tested on: Escherichia coli; experiment: Antibacterial activity against multidrug resistant wild type Escherichia coli NCTC 13353 assessed as reduction in bacterial growth incubated for 18 to 20 hrs by CLSI based microdilution method; method in brief: as §2
[5] = tested on: Pseudomonas aeruginosa; experiment: Antibacterial activity against wild type Pseudomonas aeruginosa ATCC 27853 assessed as reduction in bacterial growth incubated for 18 to 20 hrs by CLSI based microdilution method; method in brief: as §1
[6] = tested on: Escherichia coli; experiment: Antibacterial activity against ESBL-producing multidrug resistant Escherichia coli assessed as reduction in bacterial growth incubated for 18 to 20 hrs by CLSI based microdilution method; method in brief: as §2
[7] = tested on: Escherichia coli; experiment: Antibacterial activity against multidrug resistant wild type Escherichia coli ATCC BAA-2340 assessed as reduction in bacterial growth incubated for 18 to 20 hrs by CLSI based microdilution method; method in brief: as §2
[8] = tested on: Acinetobacter baumannii; experiment: Antibacterial activity against wild type Acinetobacter baumannii NCTC 13304 assessed as reduction in bacterial growth incubated for 18 to 20 hrs by CLSI based microdilution method; method in brief: as §2
[9] = tested on: Klebsiella pneumoniae; experiment: Antibacterial activity against KPC2-producing multidrug resistant Klebsiella pneumoniae assessed as reduction in bacterial growth incubated for 18 to 20 hrs by CLSI based microdilution method; method in brief: as §2
[10] = tested on: Klebsiella pneumoniae; experiment: Antibacterial activity agains wild type Klebsiella pneumoniae ATCC BAA-2470 assessed as reduction in bacterial growth incubated for 18 to 20 hrs by CLSI based microdilution method; method in brief: as §2
[11] = tested on: Klebsiella pneumoniae; experiment: Antibacterial activity agains wild type Klebsiella pneumoniae ATCC BAA-1705 assessed as reduction in bacterial growth incubated for 18 to 20 hrs by CLSI based microdilution method; method in brief: as §1
[12] = tested on: Pseudomonas aeruginosa; experiment: Antibacterial activity against IMP4-producing multidrug resistant Pseudomonas aeruginosa assessed as reduction in bacterial growth incubated for 18 to 20 hrs by CLSI based microdilution method; method in brief: as §2
[13] = tested on: Staphylococcus aureus; experiment: Antibacterial activity against methicillin-resistant Staphylococcus aureus strains 15 1 to 4 assessed as reduction in bacterial growth incubated for 18 to 20 hrs by CLSI based microdilution method; method in brief: as §2
[14] = tested on: Staphylococcus aureus; experiment: Antibacterial activity against methicillin-sensitive Staphylococcus aureus strains 15 1 to 4 assessed as reduction in bacterial growth incubated for 18 to 20 hrs by CLSI based microdilution method; method in brief: as §2
[15] = tested on: Pseudomonas aeruginosa; experiment: Antibacterial activity against multidrug resistant Pseudomonas aeruginosa strains 15 1 to 3 assessed as reduction in bacterial growth incubated for 18 to 20 hrs by CLSI based microdilution method; method in brief: as §2
[16] = tested on: Staphylococcus epidermidis; experiment: Antibacterial activity against methicillin-sensitive Staphylococcus epidermidis strains 15 1 to 4 assessed as reduction in bacterial growth incubated for 18 to 20 hrs by CLSI based microdilution method; method in brief: as §2

Row | SMILES | MIC [1] | MIC [2] | MIC [3] | MIC [4] | MIC [5] | MIC [6] | MIC [7] | MIC [8] | MIC [9] | MIC [10] | MIC [11] | MIC [12] | MIC [13] | MIC [14] | MIC [15] | MIC [16]
1 | CCC(CO)=C1CN(c2nc(Oc3cnc4ccnn4c3)nc3[nH]c4c(NC)cc(F)cc4c23)C1 | 0.25 µg/mL (≈ 0.527 µM) | 0.25 µg/mL (≈ 0.527 µM) |  |  |  |  |  |  |  |  |  |  |  |  |  | 
2 | [2H]C([2H])([2H])Nc1cc(F)cc2c1[nH]c1nc(Oc3cnc(C)nc3)nc(N3CC(=C(C)[C@H](C)N)C3)c12 |  |  | 0.5 µg/mL (≈ 1.11 µM) | 0.125 µg/mL (≈ 0.277 µM) | 2 µg/mL (≈ 4.43 µM) | 0.5 µg/mL (≈ 1.11 µM) | 0.5 µg/mL (≈ 1.11 µM) | 0.5 µg/mL (≈ 1.11 µM) | 2 µg/mL (≈ 4.43 µM) | 2 µg/mL (≈ 4.43 µM) | 8 µg/mL (≈ 17.7 µM) | 8 µg/mL (≈ 17.7 µM) |  |  |  | 
3 | CC(C)(O/N=C(\C(=O)N[C@@H]1C(=O)N2C(C(=O)[O-])=C(C[N+]3(CCNC(=O)c4ccc(O)c(O)c4Cl)CCCC3)CS[C@H]12)c1csc(N)n1)C(=O)O [CEFIDEROCOL] |  |  | 2 µg/mL (≈ 2.66 µM) | 4 µg/mL (≈ 5.32 µM) | 4 µg/mL (≈ 5.32 µM) | 0.25 µg/mL (≈ 0.332 µM) | 4 µg/mL (≈ 5.32 µM) | 2 µg/mL (≈ 2.66 µM) | 2 µg/mL (≈ 2.66 µM) | > 64 µg/mL | 32 µg/mL (≈ 42.5 µM) | 1 µg/mL (≈ 1.33 µM) |  |  |  | 
4 | [2H]C([2H])([2H])Nc1cc(F)cc2c1[nH]c1nc(Oc3cnc(C(C)O)nc3)nc(N3CC(=C(CC)CN)C3)c12 (centres undefined) |  |  | 2 µg/mL (≈ 4.15 µM) | 1 µg/mL (≈ 2.08 µM) | 8 µg/mL (≈ 16.6 µM) | 4 µg/mL (≈ 8.31 µM) | 2 µg/mL (≈ 4.15 µM) | 2 µg/mL (≈ 4.15 µM) | 4 µg/mL (≈ 8.31 µM) | 8 µg/mL (≈ 16.6 µM) | 8 µg/mL (≈ 16.6 µM) | 16 µg/mL (≈ 33.2 µM) |  |  |  | 
5 | CCC(CN)=C1CN(c2nc(Oc3cnc(C)nc3)nc3[nH]c4c(NC)cc(F)c(F)c4c23)C1 | 64 µg/mL (≈ 137 µM) | 0.5 µg/mL (≈ 1.07 µM) |  |  |  |  |  |  |  |  |  |  | 0.25 µg/mL (≈ 0.536 µM) | 0.25 µg/mL (≈ 0.536 µM) | > 64 µg/mL | < 0.03 µg/mL
6 | CNc1cc(F)cc2c1[nH]c1nc(Oc3cnc(C)nc3)nc(N3CC(=C(CO)C(C)C)C3)c12 | 0.5 µg/mL (≈ 1.08 µM) | 0.125 µg/mL (≈ 0.27 µM) |  |  |  |  |  |  |  |  |  |  | < 0.03 µg/mL | < 0.008 µg/mL | ≥ 64 µg/mL | < 0.03 µg/mL
